Source: PubChem BioAssay
Activity calls are given as the source filed them.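 Rule for the calls, unless noted: active = NADPH fluorescence slope more negative than the mean of all samples by about 3 SD, 99.7% confidence; inactive = the rest.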

How the values were obtained:
[1] = inhibitors of TNFa-induced NFkB p65 translocation, primary screen, imaging, HUVEC, MLSMR starter and 10KST1 sets (AID 438;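 active = inhibition above 20% together with a positive visual image hit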;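 note: compound added about 3h40 before a 20 min TNFalpha stimulation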;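 for inhibition: signal is the nuclear over cytoplasmic p65 intensity ratio per well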); conditions: HUVEC TNFa-induced p65 nuclear translocation; cell count: measured here: nuclei count (cytotoxicity indicator), at 2.08 µM; inhibition: at 2 µM, stronger effect = higher value, 0% TNFa-plus-vehicle, 100% no-TNFa wells
[2] = reduction of polyQ htt aggregates in cells – imaging, exon1htt(103Q)mCFP cells, high-content imaging, primary screen (AID 483;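 active = visual image review flags a hit and inhibition of aggregation exceeds 20%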;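 note: compound exposure lasted 3 days before fixation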;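 for nuclei count: percent of the per-plate median nuclei count of sample wells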); conditions: exon1htt(103Q)mCFP cell line, aggregate imaging, at 2 µM; inhibition of aggregation: stronger effect = higher value; nuclei count: measured here: cell count, toxicity
[3] = endothelial E-selectin expression blockers – imaging, HUVEC, immunofluorescence, MLSMR starter and 10KST1 sets, primary screen (AID 487;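 active = visually confirmed hit in the image check and inhibition above 20%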;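 for inhibition: signal is fraction of cell area covered by stained E-selectin grains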;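 for nuclei count: 100% = median nuclei count of all wells on the same plate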); conditions: HUVEC TNFalpha-induced E-selectin immunofluorescence imaging, at 2 µM; inhibition: stronger effect = higher value; nuclei count: measured here: cell number, toxicity
[4] = biological target: Voltage-gated potassium channel subunit beta-2 (Rattus norvegicus) (UniProt P62483); assay: inhibitors of rat Kvbeta2 reductase activity – biochemical, NADPH fluorescence, primary screen (AID 622;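 active = fluorescence slope higher than the sample average by over 3 SD, cut at about -0.22 in these data, passing the limit was not always enough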;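 note: slope of raw intensity against log time taken from 70 to 1610 s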); conditions: recombinant KvBeta, 4-cyanobenzaldehyde reduction, at 10 µM, stronger effect = higher value
Chain of Voltage-gated potassium channel subunit beta-2 (Rattus norvegicus) (P62483 whole entry, looked up): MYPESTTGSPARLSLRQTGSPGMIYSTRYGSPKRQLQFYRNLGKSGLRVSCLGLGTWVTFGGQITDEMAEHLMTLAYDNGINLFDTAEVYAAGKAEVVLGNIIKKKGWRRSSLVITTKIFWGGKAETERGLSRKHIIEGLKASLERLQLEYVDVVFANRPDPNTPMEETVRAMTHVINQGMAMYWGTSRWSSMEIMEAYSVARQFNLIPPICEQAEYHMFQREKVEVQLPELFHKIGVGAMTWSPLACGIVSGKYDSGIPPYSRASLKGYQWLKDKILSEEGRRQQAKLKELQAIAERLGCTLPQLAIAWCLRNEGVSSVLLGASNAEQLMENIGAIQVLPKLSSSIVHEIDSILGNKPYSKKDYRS

[5] = biological target: Voltage-gated potassium channel subunit beta-2 (Rattus norvegicus) (UniProt P62483); assay: enhancers of rat Kvbeta2 NADPH turnover – biochemical, NADPH fluorescence, primary screen (AID 623); conditions: Recombinant KvBeta, NADPH fluorescence decrease slope, 10 min; at 10 µM; stronger effect = lower value;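 note: fluorescence intensity change per second fitted from 20 to 320 s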
[6] = biological target: Muscarinic acetylcholine receptor M4 (Homo sapiens) (UniProt P08173); assay: M4-linked GIRK flux change, two-sided – cell-based, HEK293 M4/GIRK, thallium flux, BTC-AM, M4 allosteric agonist project, primary screen (AID 625;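 active = fluorescence slope after compound addition differing from the mean of all tested samples at 99.7% confidence, mostly higher but some lower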;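 note: thallium influx through GIRK channels coupled to M4 in HEK293 cells with BTC-AM dye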); conditions: at 10 µM, actives lie on both sides
Chain of Muscarinic acetylcholine receptor M4 (Homo sapiens) (P08173 whole entry, looked up): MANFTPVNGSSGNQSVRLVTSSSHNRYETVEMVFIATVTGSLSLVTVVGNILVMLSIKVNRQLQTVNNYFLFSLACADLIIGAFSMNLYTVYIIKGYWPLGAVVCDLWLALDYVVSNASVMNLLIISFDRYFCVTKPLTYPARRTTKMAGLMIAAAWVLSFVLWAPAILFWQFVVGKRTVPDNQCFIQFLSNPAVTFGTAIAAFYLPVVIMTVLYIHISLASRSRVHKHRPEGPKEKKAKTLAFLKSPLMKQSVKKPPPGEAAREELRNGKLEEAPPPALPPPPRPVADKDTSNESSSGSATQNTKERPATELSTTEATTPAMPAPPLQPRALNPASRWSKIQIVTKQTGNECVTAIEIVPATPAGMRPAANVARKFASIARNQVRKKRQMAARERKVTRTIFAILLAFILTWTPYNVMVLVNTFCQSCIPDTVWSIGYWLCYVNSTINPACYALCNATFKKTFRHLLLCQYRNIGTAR
Method in brief: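 Material – HEK293 cells with M4 receptor and GIRK channels · Buffer or medium – pH 7.3 thallium assay buffer · Doses – one dose, 10 µM final · Timing – cells overnight at 37 °C, BTC-AM loading 1 h, reads 2 min total · Measured by – kinetic fluorescence with BTC-AM dye · Controls – carbachol and DMSO controls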

[7] = blockers of RIG-like receptor reporter activation – cell-based, Sendai virus stimulus, luciferase, 10K MLSCN set, TLR/RLR signaling modifier project, primary screen (AID 602276;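 active = inhibition at or above 50% at 10 µM; inactive = inhibition below 50%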;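 note: firefly luciferase from ISG56 promoter only with Renilla not read in this screen; 0% = Sendai virus plus DMSO and 100% = medium plus DMSO without virus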); conditions: HEK293 RL24 IRF3 luciferase reporter, at 10 µM, stronger effect = higher value
[8] = TLR3 IRF3 reporter activation blockers – cell-based, poly I:C stimulus, luciferase, 10K MLSCN set, primary screen (AID 602277;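 active = inhibition of the reporter signal at or above 50%; inactive = inhibition below 50%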); conditions: HEK293-TLR3 RL24 IRF3 luciferase reporter, at 10 µM, stronger effect = higher value

| Structure (SMILES) | cell count [1] | inhibition [1] | inhibition of aggregation [2] | nuclei count [2] [%] | inhibition [3] | nuclei count [3] [%] | fluorescence slope [4] | NADPH fluorescence slope [5] | fluorescence slope [6] | inhibition [7] | inhibition [8] |
| --- | --- | --- | --- | --- | --- | --- | --- | --- | --- | --- | --- |
| O=C(O)C1C2CCC(C2)C1C(=O)NCCCn1ccnc1 (centres undefined) | 486 | 0% (inactive) | 18.3% (inactive) | 72.3 | 65.4% (active) | 65.1 | -0.491 (inactive) | -8.2e-05 (inactive) | 0.0041 (inactive) | -12.1% (inactive) | -16.7% (inactive) |
| CCS(=O)(=O)N1CCC(C(=O)NCc2cccs2)CC1 | 683 | -5.9% (inactive) | 12.4% (inactive) | 77.5 | -111% (inactive) | 102 | -0.549 (inactive) | -2e-05 (inactive) | 0.00636 (inactive) | 5.97% (inactive) | 13.7% (inactive) |
| Cc1noc(C)c1S(=O)(=O)Nc1c(C)n(C)n(-c2ccccc2)c1=O | 410 | 2.5% (inactive) | 33.5% (inactive) | 84.8 | -5.4% (inactive) | 96 | -0.472 (inactive) | 1.2e-05 (inactive) | 0.00591 (inactive) | 13.8% (inactive) | 22.3% (inactive) |
| O=C(Cn1c(=O)[nH]n(-c2ccccc2)c1=O)N1CCCc2ccccc21 | 328 | 0% (inactive) | -15.3% (inactive) | 117 | -87.1% (inactive) | 118 | -0.387 (inactive) | -5.1e-05 (inactive) | 0.00957 (inactive) | 14.4% (inactive) | 25.6% (inactive) |
| O=C(c1ccc(-c2cccc(C(F)(F)F)c2)o1)N1CCOCC1 | 482 | 4.3% (inactive) | -17.9% (inactive) | 117 | 10.8% (inactive) | 99.9 | -0.544 (inactive) | -3.4e-05 (inactive) | 0.00523 (inactive) | -39.9% (inactive) | -93.2% (inactive) |
| COc1ccc(CC(=O)OCc2nnc(C3COc4ccccc4O3)o2)cc1OC (centres undefined) | 440 | -1.1% (inactive) | -0.3% (inactive) | 91.8 | -48% (inactive) | 85.8 | -0.405 (inactive) | 1.8e-05 (inactive) | 0.00765 (inactive) | 7.17% (inactive) | 9.19% (inactive) |
| O=C(NC12CC3CC(CC(C3)C1)C2)C1CCCN1C(=O)NC1CCCCC1 (centres undefined) | 559 | -1.3% (inactive) | 15.8% (inactive) | 96.2 | -17.6% (inactive) | 110 | -0.284 (inactive) | -3.2e-05 (inactive) | 0.00682 (inactive) | -2.83% (inactive) | 28.4% (inactive) |
| Cc1c(C(=O)O)oc2ccc(S(=O)(=O)NCCC3=CCCCC3)cc12 | 652 | 9.2% (inactive) | 5% (inactive) | 88 | -36.3% (inactive) | 114 | -0.454 (inactive) | 4.4e-05 (inactive) | 0.0068 (inactive) | 3.33% (inactive) | 15.9% (inactive) |
| Cc1nnc(N(Cc2ccco2)C(=O)c2cccc(C#N)c2)s1 | 428 | 7.3% (inactive) | 9.6% (inactive) | 101 | 11.7% (inactive) | 111 | -0.569 (inactive) | -1.4e-05 (inactive) | 0.00607 (inactive) | -0.114% (inactive) | 5.23% (inactive) |
| CCOC(=O)N1CCN(CC(=O)Nc2c(C(=O)OC)[nH]c3cccc(Cl)c23)CC1 | 556 | -15.5% (inactive) | -5.4% (inactive) | 96.1 | -23.3% (inactive) | 94 | -0.214 (inactive) | -2.3e-05 (inactive) | 0.00534 (inactive) | 20% (inactive) | -2.65% (inactive) |
| Cc1cnn(C(=S)NCc2ccco2)c1 | 465 | -13.6% (inactive) | 17.2% (inactive) | 94.5 | -15.2% (inactive) | 99.9 | -0.49 (inactive) | -3.2e-05 (inactive) | 0.0043 (inactive) | 6.4% (inactive) | 1.55% (inactive) |
| CCn1c(Cc2ccc(OC)cc2)nnc1SCC(=O)Nc1cccc(C(=O)OC)c1 | 433 | 6% (inactive) | 0.9% (inactive) | 110 | -29.7% (inactive) | 107 | -0.469 (inactive) | -1.6e-05 (inactive) | 0.00613 (inactive) | 12.3% (inactive) | 8.51% (inactive) |
| CN(c1cccc(NS(=O)(=O)c2cccs2)c1)S(C)(=O)=O | 427 | 2.4% (inactive) | -15.2% (inactive) | 110 | -5% (inactive) | 109 | -0.446 (inactive) | -2.2e-06 (inactive) | 0.00491 (inactive) | 21.9% (inactive) | 15.4% (inactive) |
| CC(C(=O)NCCCN1CCOCC1)n1cccc1C(=O)c1ccccc1 (centres undefined) | 572 | 2.7% (inactive) | -8.2% (inactive) | 104 | -1.5% (inactive) | 94.2 | -0.549 (inactive) | -3.4e-05 (inactive) | 0.00579 (inactive) | 17.2% (inactive) | 17% (inactive) |
